Screening data (PubChem)
Most compounds without a hit are left out; they make up all but 2.4% or so of the library.
dFosB activator = mouse delta FosB homodimer activation | P13346 | purified delta FosB, TAMRA-CDK5 oligo fluorescence polarization; percent of positive-control signal above neutral wells | activation, % at 25 µM | hit rate 0.99% among 340,000;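 active = mean activation above about 17%, with every replicate also reaching it, limit read from the data, passing the limit was not always enough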
miR-122 sensor = miR-122 inhibition in Huh7 cells; hit rate 0.3% among 340,000; Huh7 miR-122 Renilla luciferase sensor, 48 h; neutral wells = 0, positive control = 100; activation (reporter increase), % at 12.5 µM;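 active = mean replicate activation score at least 90 and every replicate individually at or above 90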;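 also: higher luciferase means less miR-122 activity so hits act as miR-122 inhibitors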
GSIS activator = primary screen for activators of insulin secretion dependent on glucose, INS-1E cells, GLuc reporter luminescence. INS-1E GLuc reporter insulin secretion, 2-3 h. activation, % at 16.6 µM. hit rate 0.61% among 370,000. AID 743287;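 active = lowest replicate activation of at least 40%, so every replicate reaches that level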;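 also: 0% = median of neutral control wells and 100% = median of IBMX positive control wells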
Cneo AK release = causes C. neoformans cell lysis | AID 651654 | adenylate kinase release luminescence, 4 h; normalised: neutral wells 0, clomiphene wells 100 | lysis activity, % at 15 µM | hit rate 0.2% among 360,000;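 active = mean lysis activity across replicates of at least 80%, whatever share of replicates individually reach that level; inactive = mean lysis activity below 80%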
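Schedule: static 4 h at 37 °C with compound, 1 h detection; system: C. neoformans cells; benchmarks: Clomiphene as positive control; buffer or medium: fresh YPD medium; measure: luminescence rise reflecting yeast cell lysis; measured by: luminescent adenylate kinase detection reagent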
HIV Env fusion = HIV envelope-mediated fusion inhibition. hit rate 1.1% among 360,000. HeLa-JRFL Env/CEM21 cell fusion, luciferase. AID 651610. inhibition, % at 12.3 µM;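 active = mean replicate inhibition score of at least 50 and every replicate individually at or above 50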;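 also: 0% = plate neutral controls and 100% = maraviroc near 300 nM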
Rtt109 HAT inh = C. albicans Rtt109 histone acetyltransferase inhibition; inhibition, % at 34.9 µM; Q5AAJ8; hit rate 0.16% among 330,000; purified Rtt109/Vps75, ThioGlo CoA-SH fluorescence, 4 h;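 active = inhibition of at least 50% in every replicate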
Target sequence (Q5AAJ8 whole entry, looked up): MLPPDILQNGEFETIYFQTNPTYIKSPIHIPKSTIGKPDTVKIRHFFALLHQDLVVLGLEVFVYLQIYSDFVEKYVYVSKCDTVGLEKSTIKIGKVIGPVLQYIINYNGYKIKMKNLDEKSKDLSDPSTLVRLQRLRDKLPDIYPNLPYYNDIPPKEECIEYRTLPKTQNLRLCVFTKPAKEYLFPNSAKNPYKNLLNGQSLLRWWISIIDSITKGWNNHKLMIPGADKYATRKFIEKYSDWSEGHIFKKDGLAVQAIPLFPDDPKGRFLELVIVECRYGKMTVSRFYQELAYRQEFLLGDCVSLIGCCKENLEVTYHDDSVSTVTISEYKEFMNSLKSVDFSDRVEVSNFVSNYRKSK
* hit, by the source's call; ! = not active in a repeat; [ ] = another dose, or the depositor's remark.

Screening O=C(NC1CCCCC1)N1CC(=O)N2[C@H](CO)[C@H](c3ccc(/C=C/c4ccccc4)cc3)[C@H]2C1 returned GSIS activator -21.
For O=C(N=C1SC2CS(=O)(=O)CC2N1c1ccc(F)cc1F)C1CC1 (stereo not given) the results were dFosB activator -5, miR-122 sensor -7, GSIS activator -5, Cneo AK release 2, HIV Env fusion 9 and Rtt109 HAT inh -5.
CC(=O)N1C[C@@H]2C(c3ccccc3)[C@H](C1)N2C(=O)NC(C)C (stereo not given in full) was read as GSIS activator 9.
C[C@H](CO)N1C[C@H](C)[C@@H](CN(C)CC2CCCCC2)Oc2c(NC(=O)c3ccncc3)cccc2C1=O was read as miR-122 sensor 127*[16.7 µM], GSIS activator -2, Cneo AK release -5 and HIV Env fusion 34[16.7 µM].
For C[C@@H]1CN([C@H](C)CO)C(=O)c2cc(-c3cccc(F)c3)cnc2O[C@H]1CN(C)Cc1ccccc1 the results were miR-122 sensor -2[16.7 µM], GSIS activator -1, Cneo AK release 116* and HIV Env fusion -7[16.7 µM].
For CCc1ccc(OCC(=O)NC(NC(=S)Nc2ccccc2)C(Cl)(Cl)Cl)cc1 (stereo not given) the results were dFosB activator -7, miR-122 sensor 6, GSIS activator 199*, Cneo AK release -1, HIV Env fusion -3 and Rtt109 HAT inh -5.
Screening CC(C)NC(=O)Nc1ccc2c(c1)C(=O)N([C@H](C)CO)C[C@H](C)[C@H](CN(C)Cc1ccncc1)OCCCC[C@H](C)O2 returned miR-122 sensor 1[16.7 µM], GSIS activator 3, Cneo AK release 114* and HIV Env fusion 4[16.7 µM].
Screening COc1ccccc1NC(=O)N[C@@H]1CC[C@@H](CC(=O)N2CCC(Cc3ccccc3)CC2)O[C@@H]1CO returned GSIS activator -15, Cneo AK release 62 and HIV Env fusion 2[16.7 µM].
C[C@@H]1CN([C@H](C)CO)C(=O)Cc2cc(NS(=O)(=O)c3ccc(Cl)cc3)ccc2O[C@@H]1CN(C)C(=O)Nc1ccc(C(F)(F)F)cc1 was read as miR-122 sensor 103*[16.7 µM], GSIS activator -6, Cneo AK release -3 and HIV Env fusion -5[16.7 µM].
For CC(C)C[C@H]1COCc2cn(nn2)CC[C@H](Cc2cccc(Cl)c2)C(=O)N1 the results were GSIS activator 7.
COc1cc(-c2nc3ccccn3c2NCc2ccccc2)ccc1SC1CCCCC1 was read as dFosB activator 2, Cneo AK release 5 and Rtt109 HAT inh -11.
Cc1cc(N2CCN(c3nc4ccccc4s3)CC2)n2ncnc2n1 was read as dFosB activator -2, miR-122 sensor -19, Cneo AK release 4, HIV Env fusion 87* and Rtt109 HAT inh 3.
C[C@@H]1CN([C@@H](C)CO)C(=O)c2cc(C#Cc3ccncc3)cnc2O[C@H]1CN(C)S(=O)(=O)c1ccccc1F was read as miR-122 sensor -9[16.7 µM], GSIS activator -24, Cneo AK release 0 and HIV Env fusion 28[16.7 µM].
For CCOC(=O)c1nn(-c2ccccc2)c2nc(Nc3ccccc3)cc(=O)n12 the results were dFosB activator 4, miR-122 sensor -5, GSIS activator 78*, Cneo AK release 2 and Rtt109 HAT inh 0.
For O=C(Nc1cccc(OC(F)(F)F)c1)C1Cc2c(-c3ccccc3Oc3ccccc3)ccnc2O1 (stereo not given) the results were miR-122 sensor -14, Cneo AK release -1 and HIV Env fusion 59*.
`Cc1ccc(S(=O)(=O)N[C@@H]2C=C[C@@H](CC(=O)N3CCC(Cc4ccccc4)CC3)O[C@@H]2CO)cc1` gave miR-122 sensor -16[16.7 µM], GSIS activator -18, Cneo AK release 3 and HIV Env fusion 56*[16.7 µM].
Screening COc1ccccc1Nc1c2c(nc3ccc(N)cc13)CCCC2 returned dFosB activator -5, GSIS activator 65*, Cneo AK release -4, HIV Env fusion 11 and Rtt109 HAT inh 4.
`O=C1c2c(O)cccc2Cc2cccc(O)c21` gave dFosB activator 26*, miR-122 sensor 5, Cneo AK release 0 and Rtt109 HAT inh 1.
Screening CCN1[C@H](C(=O)NCc2ccccc2)[C@@H](CO)[C@@H]2Cn3c(ccc(-c4ccccc4)c3=O)[C@@H]21 returned miR-122 sensor -5[16.7 µM], GSIS activator 58 and Cneo AK release 1.
C[C@@H]1CN([C@H](C)CO)C(=O)c2cc(C#CC3CCCCC3)cnc2O[C@@H]1CN(C)S(C)(=O)=O was read as miR-122 sensor -10[16.7 µM], GSIS activator 3, Cneo AK release -1 and HIV Env fusion -11[16.7 µM].
C[C@H](CO)N1C[C@H](C)[C@H](CN(C)C(=O)Nc2ccccc2)OCCCC[C@H](C)Oc2ccc(NC(=O)Nc3ccc(C(F)(F)F)cc3)cc2C1=O was read as GSIS activator 3.
Cc1nnc2n1N=CC=C(c1ccccc1)S2 was read as dFosB activator -2, miR-122 sensor -6, GSIS activator 41*, Cneo AK release -2, HIV Env fusion 26 and Rtt109 HAT inh 8.
For C[C@@H]1CN([C@@H](C)CO)C(=O)Cc2cc(NC(=O)Cn3cnnn3)ccc2O[C@@H]1CN(C)S(=O)(=O)c1ccccc1 the results were GSIS activator -5.
`C[C@H](CO)N1C[C@H](C)[C@@H](CN(C)C(=O)NC2CCCCC2)Oc2c(cccc2N(C)C)C1=O` gave dFosB activator -6, miR-122 sensor 65[16.7 µM], GSIS activator -8, Cneo AK release -2, HIV Env fusion 85*! and Rtt109 HAT inh -4.
For C[C@H](CO)N1C[C@H](C)[C@H](CN(C)C(=O)C2CCC2)Oc2ncc(-c3ccncc3)cc2C1=O the results were miR-122 sensor 0[16.7 µM], GSIS activator 14 and HIV Env fusion 4[16.7 µM].
For Cc1ccc(S(=O)(=O)Nc2ccc3c(c2)nc2n3CCN(Cc3ccccc3)C2)cc1 the results were dFosB activator 5, miR-122 sensor -11, Cneo AK release 3, HIV Env fusion 13 and Rtt109 HAT inh 4.
COc1ccc2c3c(n(C)c2c1)[C@@H](CO)N(Cc1ccccc1Cl)CC31CCN(C(C)=O)CC1 was read as GSIS activator -9.
COc1ccc(S(=O)(=O)N2CCN(c3ncccn3)CC2)cc1 was read as dFosB activator 4, GSIS activator 22, HIV Env fusion -7 and Rtt109 HAT inh -2.
